# From PubChem BioAssay
# Shown are actives, neighbours in structure and some others; about 1.9% of the full set was active somewhere.
# Jurkat NFkB inh: lowers PMA/ionomycin-induced NF-kB signal in Jurkat cells; PMA/ionomycin-induced NF-kB luciferase reporter, luminescence; inhibition, % at 4 µM; hit rate 0.53% among 330,000; AID 435003; in the data active = inhibition above about 50%
# APP 5UTR inh: APP translation inhibition | SH-SY5Y APP 5'UTR-luciferase reporter, luminescence | AID 1285 | inhibition, % at 2 µM | hit rate 0.82% among 190,000;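 active = inhibition above a set limit, derived from the sample mean plus 3 SD, cut at about 45% in these data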
# 697 NFkB inh: inhibitors of the PMA/ionomycin-induced NF-kB reporter in 697 B cells; inhibition, % at 4 µM; hit rate 0.33% among 330,000; 697 B-cell NF-kB luciferase reporter, 16 h; in the data active = inhibition above about 35%
# aSyn UTR inh: MLPCN primary screen, SNCA 5' untranslated region. inhibition, % (tested at 7.5 µM). hit rate 0.82% among 300,000. alpha-synuclein 5'UTR reporter, inhibitor activity; in the data active = inhibition above about 60%;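 note: H4 neuroglioblastoma cells stably carrying SNCA 5'UTR luciferase fusion; 0% = DMSO wells and 100% = positive control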
# Hep lipid drop: hepatic lipid droplet formation modulation. hit rate 0.4% among 240,000. inhibition, % at 6.5 µM. AML12 mouse hepatocytes, oleate lipid droplets, BODIPY imaging;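 active = lipid droplet intensity inhibited by at least 50%, with more than 500 cells counted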
#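 Material – mouse AML12 hepatocyte cell line, fixed after treatment · Compound dosing – one dose, 6.5 µM compound · Times – compound with oleate, overnight · Measured by – Image-based BODIPY and DAPI two-channel analysis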
# TAG inh: triacylglycerol accumulation inhibition; AID 651582; inhibition, % at 12.5 µM; H9c2 cells, Nile Red lipid (TAG) fluorescence; cells loaded with 200 µM oleic acid; hit rate 0.66% among 230,000;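 active = pattern-corrected inhibition of lipid staining of at least 50% with the nuclear-stain viability signal not falling by more than 50%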;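 note: 0% = DMSO wells and 100% = triacsin C control wells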
# Hep lipid conf: hepatic lipid droplet formation inhibition, confirmed. shares compounds with Hep lipid drop. AML12 mouse hepatocytes, BODIPY lipid droplet imaging; droplets induced with 100 µM oleic acid. inhibition, % at 5.2 µM. hit rate 65% among 870. AID 463183;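 active = inhibition of lipid droplet metric at least 50%, with more than 300 cells in each of four replicates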;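 note: plate controls were DMSO with oleic acid for no effect and 5 µM Triacsin-C for full effect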
# AML12 tox img: toxic to AML12 mouse hepatocytes in counter-screen | shares compounds with Hep lipid drop | DAPI nuclear morphology cytotoxicity imaging; hits give high values; cells fed 100 µM oleate overnight | z-score at 5 µM | hit rate 3% among 870 | AID 463200; in the data active = z-score above about 6.3;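 note: compound exposure lasted overnight at 37 °C before fixation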
# AML12 tox ATP: confirmation of cytotoxicity in AML12 mouse hepatocytes; shares compounds with Hep lipid drop; AML12 mouse hepatocyte viability, ATP luminescence; cells loaded with 100 µM oleic acid; cytotoxicity, % at 50 µM; 530 tested, under 10 active;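 active = cytotoxicity above 50% in each of four replicates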;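 note: compound exposure lasted overnight at 37 °C before the ATP read; 0% = DMSO-treated cells and 100% = wells with no cells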
# Starred values were filed as active, the others as inactive; x = no result shown.
SMILES,Jurkat NFkB inh,APP 5UTR inh,697 NFkB inh,aSyn UTR inh,Hep lipid drop,TAG inh,Hep lipid conf,AML12 tox img,AML12 tox ATP
CC(=O)Nc1cccc(OCC(=O)NC(C)c2ccc3ccccc3c2)c1 (stereo unspecified),-7.2,x,-1.3,14.1,68.5*,x,38.4,0.155,x
O=C(CCc1cn2ccccc2n1)NC1CCCc2c1cnn2-c1ccccc1F (stereo unspecified),1.2,x,9.2,2.8,21.5,x,x,x,x
O=C(NCc1ccc(C(=O)O)cc1)OCc1ccccc1,-22.3,-22.9,-48.4,-29.9,63.0*,7.5,14.5,0.00193,x
C[C@H]1CN(S(=O)C(C)(C)C)[C@H](CCO)/C1=C\c1ccccc1 (stereo partly specified),x,x,x,x,x,-17.4,x,x,x
CCOC(=O)/C(N=Nc1c(Br)cc(Br)cc1Br)=C(\C)O,8.3,9.3,7.1,-5.6,12.0,11.6,x,x,x
Cc1ccc(C)c(C(=O)N2CCN(c3ncccn3)CC2)c1,12.2,x,3.3,11.5,57.1*,x,-12.9,-0.174,x
CS(=O)(=O)N1CCN(c2ccccc2NC(=O)c2ccc([N+](=O)[O-])o2)CC1,18.5,1.1,-10.7,-122.7,-13.0,28.0,x,x,x
Cc1cc(C)cc(C(=O)NCC(=O)OCC(=O)Nc2cccnc2Cl)c1,3.1,10.6,1.0,-18.9,-14.4,0.3,x,x,x
Cc1ccccc1NC(=O)Cn1nnc2ccccc21,-5.7,-9.1,-6.4,-30.2,22.3,-6.6,x,x,x
COc1ccc(Cl)cc1NC(=O)Nc1ccc(C(=O)N2CCCC2)cc1,-9.0,x,-34.3,-57.6,55.7*,28.0,77.1*,-0.606,18.4
CC(Sc1nnc(-c2ccccc2)c(-c2ccccc2)n1)C(=O)N1CCc2ccccc21 (stereo unspecified),-0.5,-4.5,2.5,-13.8,57.4*,x,81.8*,-0.338,7.8
N#CC(c1ccc(Cl)cc1)c1ccc2c(C(F)(F)F)cc(C(F)(F)F)nc2n1 (stereo unspecified),4.6,-4.5,-7.9,111.6*,59.1*,25.7,-68.5,6.24*,x
CCOc1ccc(CCNC(=O)c2c(C)nn(-c3ccccc3)c2Cl)cc1OCC,18.5,x,-3.0,24.9,51.8*,37.7,71.6*,-0.468,8.5
Cc1ccc(-n2nc(C)c3c(=O)[nH]c(C(F)(F)F)nc32)cc1,12.4,9.4,-15.4,-1.4,73.8*,x,12.0,-0.309,x
CCCN1C(=O)/C(=C\C=C2\N(CC)c3ccccc3C2(C)C)SC1=S,x,-22.3,x,21.3,111.2*,-250.9,114.7*,0.188,8.4
CSCCC(NC(=O)c1ccco1)C(=O)N1CCN(C(c2ccccc2)c2ccccc2)CC1 (stereo unspecified),-6.0,x,-15.0,x,x,-13.3,x,x,x
COc1ccc(NC(=O)CSc2nnc3c4c(nc(-c5ccccc5)n23)CC(C)(C)OC4)cc1,-3.8,10.0,6.8,0.1,1.9,x,x,x,x
O=C(CSc1nc2ccccc2o1)Nc1nc(-c2ccccc2)c(-c2ccccc2)s1,-8.4,2.5,-6.4,27.3,60.0*,x,96.3*,-0.0482,-11.8
COc1cccc(CNC(=O)CCCc2c[nH]c3ccccc23)c1,16.3,x,-7.7,9.2,63.7*,21.6,69.3*,0.224,17.1
COc1ccc(C(=O)CCC(=O)NCCc2c[nH]c3ccccc23)cc1OC,4.4,x,8.7,30.4,123.8*,x,98.7*,0.655,15.6
COc1ccccc1N1CCN(c2cc(N3CCCC3)nc(C)n2)CC1,16.5,12.6,-37.7,9.3,11.4,x,x,x,x
Cc1nc(NC(=O)c2ccc(OCC(C)C)cc2)sc1Cc1ccc2c(c1)OCO2,-9.9,-14.8,-22.4,-84.8,62.7*,26.1,97.7*,-0.179,6.3
COc1ccccc1NS(=O)(=O)c1ccc(C)c(C(=O)NC2CCN(Cc3ccccc3)CC2)c1,24.2,x,-41.3,x,x,-2.2,x,x,x
COc1ccc(NC2=Nc3ccccc3N3C2=Nc2c(c(C)nn2-c2ccc(C)cc2)C3c2cccnc2)cc1 (stereo unspecified),15.4,2.5,18.3,9.6,x,x,x,x,x
O=C(NCc1cccs1)C1CCC(CNS(=O)(=O)c2cccs2)CC1 (stereo unspecified),-0.1,8.4,14.4,-9.3,52.2*,1.5,47.5,-0.908,x
SMILES,Jurkat NFkB inh,APP 5UTR inh,697 NFkB inh,aSyn UTR inh,Hep lipid drop,TAG inh,Hep lipid conf,AML12 tox img,AML12 tox ATP
CCOc1ccc(CCNC(=O)C(C)n2nc(C)n3c(cc4occc43)c2=O)cc1OCC (stereo unspecified),3.3,-0.2,8.4,28.9,57.6*,36.1,93.5*,-0.168,7.7
CCOc1ccc(CCNC(=O)CCCn2c(=O)c3cccn3c3cccnc32)cc1OCC,4.4,x,-22.5,23.5,69.2*,x,88.3*,-1.02,4.2
O=c1ccn([C@@H]2O[C@H](CNS(=O)(=O)C3CC3)[C@@H](O)[C@H]2O)c(=O)[nH]1,x,x,x,x,x,4.4,x,x,x
CC(C)COc1cccc(-c2cc(C(=O)Nc3ccon3)c3ccccc3n2)c1,7.3,x,5.4,8.3,50.4*,x,80.5*,0.0251,-9.8
COC(=O)C1=CN(CC2CCCO2)C=C(C(=O)OC)C1c1cc(OC)c(OC)c(OC)c1 (stereo unspecified),0.5,12.0,12.0,24.7,2.8,6.4,x,x,x
COC(=O)c1ccc2c(c1)NC(=O)C1CCCN21 (stereo unspecified),9.5,x,1.8,5.1,x,x,x,x,x
CCN(CC)S(=O)(=O)c1ccc2oc(Nc3ccc(OC)cc3)nc2c1,-29.7,x,-25.5,0.8,-0.4,x,x,x,x
COc1ccc(CCNC(=O)C2CC3Cn4c(nc5cc6ccccc6cc54)C3N2C)cc1 (stereo unspecified),12.8,x,-13.7,10.0,51.3*,4.7,7.9,0.472,x
Cc1cc(NC(=O)C23CC4CC(C2)CC(n2cnc([N+](=O)[O-])n2)(C4)C3)no1,-7.5,-8.0,7.5,16.6,10.3,x,x,x,x
CC(C)C(=O)N(Nc1nc2ccccc2s1)C(=O)C(C)C,-4.7,-21.0,13.2,-38.3,72.0*,x,70.0*,0.0559,8.0
NS(=O)(=O)c1cccc(NC(=O)COC(=O)CCN2C(=O)c3ccccc3C2=O)c1,-14.8,x,5.2,x,x,0.8,x,x,x
O=C(Nc1cccc(S(=O)(=O)N2CCOCC2)c1)c1ccc(Cl)c([N+](=O)[O-])c1,10.6,-13.7,11.5,-22.3,60.7*,8.2,26.9,0.797,x
CCCCCC(O)(c1ccc(OC)cc1)C(CN1CCOCC1)c1ccccc1 (stereo unspecified),4.8,x,13.3,28.2,30.3,x,x,x,x
CCOc1ccc(CCNC(=O)CS(=O)Cc2nc(-c3ccc(OC)cc3)oc2C)cc1OCC (stereo unspecified),-11.1,x,-57.9,16.4,75.5*,x,81.0*,-0.467,11.1
CCCCCCn1c(SCC(=O)Nc2cc(C)on2)nc2ccccc2c1=O,11.8,-8.5,-9.3,-5.1,68.4*,x,96.7*,0.235,21.8
CC(C)(C)c1ccc(/C=N/Nc2cccc(C(=O)O)c2)cc1,-55.5,-84.8,-97.2,-17.3,6.6,0.4,x,x,x
O=C(CCCN1C(=O)/C(=C/c2ccccc2Cl)SC1=S)NNC(=O)c1cccnc1,-34.9,x,2.4,20.2,5.7,0.7,x,x,x
COCC1CCN(C(=O)c2cc(COc3cccc4cnccc34)on2)CC1,31.2,x,-18.1,2.6,11.3,x,x,x,x
CCc1ccccc1NC(=O)C1=CC(c2cccs2)=NS(=O)(=O)N1C,5.6,x,-16.4,18.6,71.6*,38.9,105.0*,-0.135,18.3
